# Activity calls are given as the source filed them. The rule behind the calls is not given here.
# What was measured:
# NCI-H460 = test: Cytotoxicity against NCIH460 cells after 48 hrs by XTT assay; format: functional, cell-based; conditions: for Activity: Homo sapiens
# Outline: (§1)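 XTT tetrazolium proliferation assay with 48 h compound exposure. IC50 was obtained by nonlinear regression from at least two independent experiments and reported as mean ± standard deviation.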
# [1] = Cytotoxicity against KB/HeLa cells at 3.16 ug/ml after 48 hrs by XTT assay; format: functional; conditions: Homo sapiens
# RKOp27 = test: (§2) Cytotoxicity against RKOp27 cells after 48 hrs by XTT assay; format: functional, cell-based; conditions: Homo sapiens; outline: as §1
# SK-OV-3 = test: Cytotoxicity against SKOV3 cells after 48 hrs by XTT assay; format: functional, cell-based, Homo sapiens; conditions: for Activity: Homo sapiens; outline: as §1
# SF-268 = test: Cytotoxicity against SF268 cells after 48 hrs by XTT assay; format: functional, cell-based; conditions: for Activity: Homo sapiens; outline: as §1
# [2] = as §2; format: functional, cell-based, Homo sapiens; outline: as §1
# [3] = Cytotoxicity against KB/HeLa cells after 48 hrs by XTT assay; format: functional, cell-based, Homo sapiens; outline: as §1
# L1210 [4] = test: Cytotoxicity against vincristine-resistant L1210 cells by XTT assay; format: functional, Mus musculus; outline: as §1
# P388 [5] = test: Cytotoxicity against P388 cells by XTT assay; format: functional, Mus musculus; outline: as §1
# [6] = Cytotoxicity against LT12 cells by XTT assay; format: functional, Rattus norvegicus; outline: as §1
# [7] = Cytotoxicity against multidrug resistant LT12 cells by XTT assay; format: functional, Rattus norvegicus; outline: as §1
# L1210 [8] = test: Cytotoxicity against L1210 cells by XTT assay; format: functional, Mus musculus; outline: as §1
# P388 [9] = test: Cytotoxicity against adriamycin-resistant P388 Cells by XTT assay; format: functional, Mus musculus; outline: as §1
# [10] = Cell cycle arrest at G2/M phase in KB/HeLa cells after 24 hrs; format: functional, cell-based; conditions: Homo sapiens
# Outline: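 KB/HeLa cells were exposed to several concentrations for 24 h alongside untreated reference cells. They were then stained with propidium iodide and analysed by flow cytometry for cell-cycle phase distribution.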
# U-937 [11] = test: (§3) Effect on apoptosis in U937 cells assessed as increase in caspase 3 activation at <=10 uM after 24 hrs; format: functional, cell-based; conditions: Homo sapiens
# Outline: (§4)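 U937 cells were treated for 24 h at up to 10 μM. Caspase 3/7 activity was then measured by cleavage of a DEVD rhodamine-110 substrate.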
# U-937 [12] = test: as §3; format: functional, cell-based; conditions: Homo sapiens; outline: as §4; remark: listed apart in the source
SMILES,Activity (NCI-H460),inhibition at 3.16 µg/mL [1],Activity (RKOp27),IC50 (SK-OV-3),Activity (SF-268),IC50 (NCI-H460),IC50 [2],IC50 [3],IC50 (SF-268),Activity (SK-OV-3),other results
CN(C)CCn1cc2c(c1)C(=O)c1cnccc1C2=O,inactive,< 50%,inactive,Not Active,inactive,,,,,,
CO/N=C1/c2ccncc2C(=O)c2c1ccn2CCN(C)C,,,,2.24 µmol,,0.79 µmol,1.16 µmol,1.21 µmol,2.43 µmol,,
CN(C)CCn1cc2c(c1)/C(=N\O)c1ccncc1C2=O,inactive,< 50%,inactive,,inactive,,,,,inactive,
COc1cccc2c1C(=O)c1c(O)c3c(c(O)c1C2=O)C[C@@](O)(C(=O)CO)C[C@@H]3O[C@H]1C[C@H](N)[C@H](O)[C@H](C)O1 [DOXORUBICIN],,,,,,,,,,,Activity (L1210 [4]): >3.4 µM; Activity (P388 [5]): 0.52 µM; Activity [6]: 0.031 µM; Activity [7]: >3.4 µM; Activity (L1210 [8]): 0.221 µM; Activity (P388 [9]): >3.4 µM
CCOC(=O)CO/N=C1/c2ccncc2C(=O)c2c1ccn2CCN(C)C,,,,> 12 µmol,,> 12 µmol,> 12 µmol,> 12 µmol,> 12 µmol,,
CN(C)CCO/N=C1/c2ccncc2C(=O)c2cn(CCN(C)C)cc21,inactive,< 50%,inactive,,inactive,,,,,inactive,
CC(=O)O[C@H]1C(=O)[C@@]2(C)[C@H]([C@H](OC(=O)c3ccccc3)[C@]3(O)C[C@H](OC(=O)[C@H](O)[C@@H](NC(=O)c4ccccc4)c4ccccc4)C(C)=C1C3(C)C)[C@]1(OC(C)=O)CO[C@@H]1C[C@@H]2O [PACLITAXEL],,,,,,,,,,,Activity (L1210 [4]): >3.4 µM; Activity (P388 [5]): 0.038 µM; Activity [6]: 0.005 µM; Activity [7]: 0.368 µM; Activity (L1210 [8]): 0.052 µM; Activity (P388 [9]): >3.4 µM
CN(C)CCn1ccc2c1C(=O)c1cnccc1/C2=N/OCCO,,,,0.48 µmol,,0.13 µmol,0.17 µmol,0.66 µmol,1.39 µmol,,Activity (L1210 [4]): 0.16 µM; Activity [10]: Active; Activity (P388 [5]): 0.02 µM; Activity [6]: 0.04 µM; Activity (U-937 [11]): Active; Activity [7]: 0.16 µM; Activity (L1210 [8]): 0.07 µM; Activity (P388 [9]): 0.5 µM; Activity (U-937 [12]): Active
CN(C)CCO/N=C1/c2ccncc2C(=O)c2c1ccn2CCN(C)C,,,,0.94 µmol,,0.23 µmol,0.41 µmol,0.67 µmol,1.23 µmol,,Activity (L1210 [4]): 0.11 µM; Activity [10]: Active; Activity (P388 [5]): 0.02 µM; Activity [6]: 0.03 µM; Activity (U-937 [11]): Active; Activity [7]: 0.07 µM; Activity (L1210 [8]): 0.05 µM; Activity (P388 [9]): 0.4 µM; Activity (U-937 [12]): Active
CN(C)CCn1ccc2c1C(=O)c1cnccc1/C2=N/O,,,,> 12 µmol,,> 12 µmol,> 12 µmol,> 12 µmol,> 12 µmol,,
CN(C)CCn1cc2c(c1)/C(=N\OCCO)c1ccncc1C2=O,inactive,< 50%,inactive,,inactive,,,,,inactive,
CO/N=C1/c2ccncc2C(=O)c2cn(CCN(C)C)cc21,inactive,< 50%,inactive,,inactive,,,,,inactive,
CCOC(=O)CO/N=C1/c2ccncc2C(=O)c2cn(CCN(C)C)cc21,inactive,< 50%,inactive,,inactive,,,,,inactive,
CN(C)CCn1ccc2c1C(=O)c1cnccc1C2=O,,,,13.87 µmol,,3.84 µmol,2.35 µmol,11.04 µmol,4.71 µmol,,
